Most compounds without a hit are left out; they make up all but 2.9% or so of the library.
SENP6 block = SENP6 protease inhibitors, primary screen, biochemical, luminescence, uHTS. Sentrin-specific protease 6 (Homo sapiens), Q9GZR1. Recombinant SENP6 catalytic domain, aminoluciferin luminescence. inhibition, % at 10 µM. hit rate 1.8% among 330,000;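 active = inhibition above about 50% at the single tested dose, limit read from the data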;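 also: plate controls were DMSO wells with enzyme for no effect and DMSO wells lacking enzyme for full effect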
SENP8 block-1 = SENP8 protease inhibitors, primary screen, biochemical, luminescence; Sentrin-specific protease 8 (Homo sapiens), Q96LD8; inhibition, % at 10 µM; purified SENP8, Z-RLRGG-aminoluciferin cleavage; AID 2540, 2010; hit rate 1.2% among 330,000; in the data active = inhibition above about 50%
SENP8 block-2 = human SENP8 protease inhibitors, primary screen, biochemical, fluorescence, Nedd8 protein substrate, uHTS | Sentrin-specific protease 8 (Homo sapiens), Q96LD8 | recombinant SENP8 | inhibition, % at 20 µM | hit rate 0.64% among 360,000; in the data active = inhibition mostly above about 40%, no sharp cut-off; inactive = mostly below about 27%
Apaf1 inhib = inhibitors of human Apaf-1 apoptosome, primary screen, biochemical, DEVD-Rh110 fluorescence, uHTS; Apoptotic protease-activating factor 1 (Homo sapiens), O14727; reconstituted apoptosome caspase-3 activity; inhibition, % at 20 µM; hit rate 0.71% among 330,000; AID 489030, 2010; active = inhibition of at least 40% at 20 µM;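 also: plate controls were DMSO wells for no effect and DEVD-CHO caspase inhibitor wells for full effect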
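System: Apoptosome proteins | Medium: Hepes pH 7.5 with detergent and BSA | Also added: Cytochrome c trigger plus (Z-DEVD)2-Rh110 caspase-3 substrate | Incubation: 30 min compound preincubation, 50 min activation, room temperature | Detection: Rhodamine 110 fluorescence at Ex 480/Em 540 nm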
SENP1 inh = human SENP1 catalytic domain inhibitors, primary screen, biochemical, FRET, uHTS | Sentrin-specific protease 1 (Homo sapiens), Q9P0U3 | recombinant SENP1 catalytic domain, CyPet-SUMO1-YPet FRET cleavage | inhibition, % at 10 µM | hit rate 0.21% among 360,000;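 active = inhibition at least 30% at 10 µM, raw YFP signal under a set limit, fluorescence ratio 0.5 to 1.5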;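 also: 0% = enzyme with DMSO and 100% = no enzyme wells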
Target sequence (Q9P0U3 419-644 limits assumed): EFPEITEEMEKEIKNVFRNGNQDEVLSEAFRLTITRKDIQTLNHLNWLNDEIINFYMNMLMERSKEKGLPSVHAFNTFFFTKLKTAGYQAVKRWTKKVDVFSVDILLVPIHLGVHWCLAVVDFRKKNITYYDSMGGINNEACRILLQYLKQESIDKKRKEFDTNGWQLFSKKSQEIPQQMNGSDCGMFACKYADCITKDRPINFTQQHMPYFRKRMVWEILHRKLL
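material = recombinant human SENP1 catalytic domain, His6-tagged | quantity = 20 pM enzyme | reagent = 25 nM SUMO1 FRET substrate | compound dosing = 10 µM single point, 0.5% DMSO | timing = 50 min enzyme reaction, room temperature, light-protected | detection = FRET, CFP and YFP emission | control set = no-enzyme low, enzyme-DMSO high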
SENP7 block = SENP7 protease inhibitors, primary screen, biochemical, luminescence, uHTS; Sentrin-specific protease 7 (Homo sapiens), Q9BQF6; recombinant SENP7, Z-RLRGG-aminoluciferin luminescence, 40 min; inhibition, % at 5 µM; hit rate 1.5% among 330,000;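 active = inhibition above about 50% at the single test dose, limit read from the data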;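 also: plate controls were DMSO with enzyme for no effect and no enzyme buffer wells for full effect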
Target sequence (Q9BQF6 706-1050 limits assumed): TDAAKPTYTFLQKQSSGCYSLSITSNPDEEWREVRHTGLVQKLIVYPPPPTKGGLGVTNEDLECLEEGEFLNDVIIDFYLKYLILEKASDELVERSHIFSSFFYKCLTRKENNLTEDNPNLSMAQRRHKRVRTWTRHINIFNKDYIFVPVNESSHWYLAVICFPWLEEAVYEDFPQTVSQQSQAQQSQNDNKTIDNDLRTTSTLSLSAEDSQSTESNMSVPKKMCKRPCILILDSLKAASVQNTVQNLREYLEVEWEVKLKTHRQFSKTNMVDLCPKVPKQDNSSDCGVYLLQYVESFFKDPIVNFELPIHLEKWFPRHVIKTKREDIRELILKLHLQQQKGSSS
SENP8 conf = SENP8 protease inhibitors, retest, confirmation, biochemical, luminescence, single concentration; inhibition, % at 12.5 µM; Recombinant SENP8, Z-RLRGG-aminoluciferin luminescence, 60 min; shares compounds with SENP7 block; hit rate 40% among 6,200; AID 488912, 2010;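 active = mean inhibition across replicates above about 50%, limit read from the data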
SENP6 conf = SENP6 protease inhibitors, confirmation, biochemical, luminescence, single concentration. shares compounds with SENP7 block. recombinant SENP6, Z-RLRGG-aminoluciferin luminescence. inhibition, % at 12.5 µM. hit rate 58% among 6,200
SENP7 conf = SENP7 protease inhibitors, retest, confirmation, biochemical, luminescence, single concentration. shares compounds with SENP7 block. recombinant SENP7, Z-RLRGG-aminoluciferin luminescence, 40 min. inhibition, % at 12.5 µM. hit rate 69% among 6,200. AID 488917, 2010
Casp3 select = caspase-3 protease inhibitors, confirmation, selectivity assay for SENP inhibitor project, biochemical, single concentration. hit rate 60% among 6,200. AID 488918, 2010. shares compounds with SENP7 block. purified caspase-3, Z-DEVD-aminoluciferin luminescence, 60 min. inhibition, % at 12.5 µM;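 active = mean inhibition above about 50%, limit read from the data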;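 also: plate controls were enzyme with DMSO for no effect and wells without caspase-3 for full effect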
Target sequence (P42574 28-227 limits assumed): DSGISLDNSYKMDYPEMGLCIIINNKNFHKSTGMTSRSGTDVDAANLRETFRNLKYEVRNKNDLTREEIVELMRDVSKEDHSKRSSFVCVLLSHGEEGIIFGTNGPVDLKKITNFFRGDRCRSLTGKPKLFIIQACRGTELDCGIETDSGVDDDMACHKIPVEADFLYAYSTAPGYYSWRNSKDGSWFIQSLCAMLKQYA
SENP luc ctr = counter-screen for SENP inhibitors: luminescence interference. shares compounds with SENP7 block. Pre-incubated SENP8/Z-RLRGG-aminoluciferin, luciferase luminescence interference. inhibition, % at 12.5 µM. hit rate 39% among 6,200. AID 488919;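 active = mean inhibition above about 50% when retested at one dose, limit read from the data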;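 also: plate controls were DMSO wells with completed reaction for no effect and substrate without enzyme for full effect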
Starred values were filed as active, the others as inactive; . = not tested or not shown.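 The calls were made as follows, unless noted: active = mean inhibition above about 50% in the one-dose retest (limit read from the data); inactive = the rest.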

SMILES | SENP6 block | SENP8 block-1 | SENP8 block-2 | Apaf1 inhib | SENP1 inh | SENP7 block | SENP8 conf | SENP6 conf | SENP7 conf | Casp3 select | SENP luc ctr
CCCCCCOC(=O)C(C#N)c1nc2ccccc2nc1N1CCOCC1 (stereo unspecified) | -6.8 | -10.3 | 22.3 | 21.3 | -33.0 | -6.5 | . | . | . | . | .
Cc1cccc(/C(N)=N/OC(=O)c2cccs2)c1 | 88.2* | 91.2* | 22.3 | 3.5 | 2.7 | 97.0* | 95.4* | 96.0* | 100.8* | 97.1* | 95.6*
Cc1cccc(-c2noc(-c3ccc(Cl)cc3[N+](=O)[O-])n2)c1 | 39.3 | 7.4 | 19.2 | 17.6 | 0.7 | 38.9 | . | . | . | . | .
Clc1ccc(/C=C/c2nc3ccccc3[nH]2)cc1 | 97.8* | 96.5* | -266.0 | 13.9 | -31.7 | 99.9* | 99.2* | 100.4* | 103.1* | 98.1* | 83.1*
Cc1ccc(NC(=O)c2c(F)cccc2Cl)cc1S(=O)(=O)N1CCOCC1 | -5.8 | 9.7 | -0.8 | -12.2 | 3.1 | 2.2 | . | . | . | . | .
COc1ccc(-c2nc(-c3ccncc3)no2)cc1OC | 27.5 | 13.1 | 2.4 | -7.3 | 0.0 | 17.3 | . | . | . | . | .
COc1cccc(Nc2nc(-c3ccc4c(c3)OCCO4)cs2)c1 | 55.0* | 29.8 | -38.0 | 6.5 | -3.9 | 6.6 | 22.2 | 31.8 | 68.6* | 7.9 | 8.3
Cc1cc2c(cc1C)CN(c1ccccc1)C2 | 59.0* | 56.7* | 21.8 | -8.5 | 4.3 | 42.7 | 50.9* | 38.7 | 79.4* | 79.1* | 69.7*
Cn1c(=NC(=O)C(C)(C)C)sc2cccc(F)c21 | -11.0 | 1.9 | 18.4 | -15.9 | 3.7 | 0.9 | . | . | . | . | .
COc1cccc(NC(=O)c2cnn(-c3ccccc3)c2C)c1 | 82.4* | 78.4* | 6.3 | -1.2 | 1.3 | 84.7* | 8.2 | 85.0* | 98.1* | 89.0* | 86.2*
O=C(Nc1nnc(SCc2ccccc2)s1)c1cccs1 | 86.4* | 69.1* | -196.9 | 6.4 | 0.0 | 52.7* | -4.4 | 24.8 | 36.1 | 29.7 | 6.4
CC(=O)Nc1ccc(-c2nnn(CC(=O)c3ccc(F)cc3)n2)cc1Cl | 82.4* | 0.7 | 16.8 | -16.9 | 0.7 | -0.8 | 14.2 | 8.6 | 2.7 | -2.2 | -1.1
O=C(Nc1ccc(F)cc1)c1nsc(Cl)c1Cl | 93.7* | 84.3* | 31.9 | -1.5 | 0.7 | 82.8* | 62.0* | 87.4* | 97.4* | 90.3* | 57.3*
O=C(CCCSc1ccc(Cl)cc1)Nc1cc(S(=O)(=O)N2CCOCC2)ccc1O | -15.5 | 9.7 | 11.0 | -7.9 | -12.0 | -0.9 | . | . | . | . | .
O=C(Nc1cccnc1)c1ccc(-c2ccc(Cl)cc2)o1 | -20.1 | -6.3 | 4.2 | 23.2 | -2.0 | 5.1 | . | . | . | . | .
CN(C)/C=C1\C(=O)N(c2ccc([N+](=O)[O-])cc2)N=C1c1ccccc1 | 97.6* | 94.8* | 62.1* | 13.0 | 5.4 | 96.7* | 98.0* | 98.8* | 103.0* | 95.3* | 97.2*
Cc1cccc(C)c1NC(=O)c1cnn(-c2ccccc2)c1C | -19.5 | -2.7 | 15.0 | 0.9 | 2.0 | -11.7 | . | . | . | . | .
CC1(C(=O)NS(=O)(=O)c2ccc(Cl)s2)CCN1C(=O)c1ccccc1CCc1ccccc1 (stereo unspecified) | . | . | 11.7 | . | 1.0 | . | . | . | . | . | .
Cc1c(Cc2ccccc2)c(=O)n2c([nH]c3ccccc32)c1C#N | 52.3* | 13.1 | -432.0 | 21.1 | -3.4 | 11.1 | -1.6 | 14.5 | 7.4 | 4.3 | -1.0
CCSc1nnc(NC(=O)C2(C)Cc3ccccc3C(=O)O2)s1 (stereo unspecified) | -3.0 | -3.8 | 10.5 | -12.4 | 1.6 | 1.5 | . | . | . | . | .
O=C(N/N=C/c1ccc2c(c1)OCO2)c1ccc(Cl)cc1Cl | -30.1 | -3.9 | 3.0 | 9.0 | 1.2 | 3.9 | . | . | . | . | .
CC(C)(C)OC(=O)N1CCc2onc(-c3ccccc3[N+](=O)[O-])c2C1=O | . | . | 26.0 | . | -0.5 | . | . | . | . | . | .
Cc1nc(Nc2ccc(C(=O)O)cc2)sc1-c1ccccc1 | 94.8* | 95.9* | -400.2 | -0.2 | -0.3 | 100.0* | 71.8* | 91.9* | 67.1* | 18.2 | 6.0
COc1ccccc1CNC(=O)c1cc(-c2cc(F)ccc2OC(C)C)n[nH]1 | . | . | 11.0 | . | 6.6 | . | . | . | . | . | .
CCc1ccc(C(=O)Cn2ccsc2=N)cc1 | 78.6* | 74.9* | 2.6 | 1.2 | 2.4 | 80.7* | 58.4* | 53.5* | 84.2* | 65.5* | 74.3*
SMILES | SENP6 block | SENP8 block-1 | SENP8 block-2 | Apaf1 inhib | SENP1 inh | SENP7 block | SENP8 conf | SENP6 conf | SENP7 conf | Casp3 select | SENP luc ctr
COc1ccc2c(=O)c(-c3nc(C)cs3)coc2c1 | 93.5* | 90.6* | -40.7 | -8.9 | -4.3 | 96.0* | -6.9 | 52.8* | 84.4* | 75.9* | 57.3*
O=C(C=Cc1cccc(O)c1)c1ccccc1O | . | . | 12.5 | . | 4.6 | . | . | . | . | . | .
CC(=O)/C(N=Nc1ccc(C(=O)O)cc1)=C(\C)O | 76.2* | 44.2 | 25.5 | -28.0 | 0.6 | 66.6* | 57.9* | 58.5* | 86.7* | 91.7* | 72.7*
O=C(O)c1ccc(NCCC2=CCCCC2)c([N+](=O)[O-])c1 | 85.6* | 81.9* | 17.4 | 10.3 | 4.2 | 11.5 | 3.7 | 86.8* | 96.9* | 88.3* | 78.0*
Cc1ccc(-c2nc3ccc([N+](=O)[O-])cc3[nH]2)cc1 | 76.0* | 66.4* | -2.2 | 8.6 | 1.2 | 72.8* | 10.8 | 76.9* | 95.8* | 64.5* | 49.8
CCCCOc1ccc(-c2cnc3ccccc3n2)cc1 | 96.1* | 90.9* | -407.0 | -1.0 | -5.4 | 94.5* | 52.3* | 64.1* | 55.3* | 82.7* | 20.5
O=C(/C=C/c1ccco1)Nc1cc(Cl)ccc1C(=O)O | 73.1* | 55.6* | -43.9 | 3.5 | -1.3 | 7.0 | 71.7* | 71.1* | 88.5* | 70.2* | 75.2*
CCOc1ccc(NC(=O)c2[nH]c(C)c(C(C)=O)c2C)cc1 | 50.3* | 41.4 | 17.1 | 1.4 | -1.5 | 58.7* | 56.7* | 50.3* | 81.0* | 74.8* | 62.1*

Source: PubChem
